Test results published in ChEMBL document CHEMBL1156688, “Synthesis and biological activities of a series of 4,5-diaryl-3-hydroxy-2(5H)-furanones” (Eur J Med Chem, 2008).

Experiments:
[1] = DPPH radical scavenging activity assessed as ratio of drug concentration to DPPH concentration producing 50% decrease in DPPH after 5 mins; type: functional
Outline: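 DPPH decay was followed spectrophotometrically at 515 nm, read every 0.02 min, starting from about […] DPPH. ECR50 is the ratio of antioxidant to DPPH concentration giving a 50% fall in DPPH; the methods state 6 min of reaction. Trolox and ascorbic acid served as references.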

[2] = Antioxidant activity assessed as inhibition of peroxynitrite-induced evans blue bleaching at 50 uM; type: functional; parameters: scale not given: the % may be the effect or the level left
Outline: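 Room-temperature assay in 50 mM phosphate-buffered saline, pH 7.4, containing 0.1 mM diethylenetriaminepentaacetic acid, 90 mM NaCl and 5 mM KCl. Test compound, Evans Blue ([…] as printed) and peroxynitrite ([…] as printed) were mixed rapidly. Bleaching was read at 608 nm. Blanks held DMF alone or peroxynitrite degraded for 5 min.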

[3] = molecular target: T1, Polyunsaturated fatty acid 5-lipoxygenase (Homo sapiens) (UniProt P09917); assay: Inhibition of 5LOX in human whole blood assessed as inhibition of calcium ionophore A-stimulated 5-HETE production at 10 uM; type: tissue-based; parameters: scale not given: the % may be the effect or the level left
T1 sequence (whole entry): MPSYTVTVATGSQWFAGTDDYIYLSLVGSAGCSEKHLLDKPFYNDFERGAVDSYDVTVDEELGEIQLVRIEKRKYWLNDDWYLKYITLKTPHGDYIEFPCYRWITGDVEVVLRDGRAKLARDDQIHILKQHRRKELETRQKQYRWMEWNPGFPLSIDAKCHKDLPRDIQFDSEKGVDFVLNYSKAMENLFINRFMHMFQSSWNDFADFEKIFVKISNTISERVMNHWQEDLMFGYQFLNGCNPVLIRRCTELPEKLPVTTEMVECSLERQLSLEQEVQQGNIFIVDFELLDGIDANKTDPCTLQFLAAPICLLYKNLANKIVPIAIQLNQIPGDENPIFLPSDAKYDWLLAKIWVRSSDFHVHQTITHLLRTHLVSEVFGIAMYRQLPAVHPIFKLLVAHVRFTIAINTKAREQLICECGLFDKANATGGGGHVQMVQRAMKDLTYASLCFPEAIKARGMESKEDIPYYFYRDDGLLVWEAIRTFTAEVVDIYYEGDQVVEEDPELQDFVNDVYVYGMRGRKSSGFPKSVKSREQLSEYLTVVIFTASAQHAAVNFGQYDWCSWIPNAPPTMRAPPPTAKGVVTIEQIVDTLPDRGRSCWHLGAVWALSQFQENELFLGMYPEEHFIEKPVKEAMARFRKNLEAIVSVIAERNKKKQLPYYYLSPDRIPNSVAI
Outline: (§1)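 Fresh heparinized blood from normal volunteers, in 1 mL aliquots, was preincubated 15 min at 37 °C with compound or DMSO vehicle. It was then stimulated with calcium ionophore A23187 for 30 min at 37 °C. Eicosanoids were extracted into ethyl acetate, dried under nitrogen and redissolved in mobile phase. 5-HETE was quantified by reversed-phase HPLC with UV detection.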

[4] = molecular target: Human immunodeficiency virus type 1 integrase (Human immunodeficiency virus 1, UniProt Q7ZJM1); assay: Inhibition of HIV1 integrase
Outline: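 Wild-type HIV-1 integrase (1 pmol) was tested in a 3′-processing reaction with 0.025 pmol labelled U5A/U5B double-stranded DNA substrate. Buffer was 20 mM Hepes pH 7.2, 10 mM MgCl2, 25 mM NaCl and 1 mM DTT. Oligonucleotides were gel-purified on 18% denaturing acrylamide/urea.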

[5] = molecular target: T1, Polyunsaturated fatty acid 5-lipoxygenase (Homo sapiens); assay: Inhibition of 5LOX in human whole blood assessed as inhibition of calcium ionophore A-stimulated 5-HETE production at 100 uM; type: tissue-based; parameters: scale not given: the % may be the effect or the level left; outline: as §1
[6] = molecular target: Prostaglandin G/H synthase 1 (Homo sapiens) (UniProt P23219); assay: Inhibition of COX1 at 100 uM
[7] = tested on: PC-3; assay: Antiproliferative activity against human PC3 cells after 72 hrs by MTT assay; settings: PC-3, 72 h
[8] = tested on: PC-3; assay: Antiproliferative activity against human PC3 cells at 10 uM after 72 hrs by MTT assay; type: functional; settings: PC-3, 72 h
Outline: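 PC3 cells were grown in RPMI 1640 with 10% fetal calf serum at 37 °C under 5% CO2. They were plated at 1.8 × 10^4 cells/well and grown 3 days, then serum-starved 24 h to synchronize. Compounds were added in medium with less than 0.1% DMSO. Growth was estimated by colorimetric MTT after 72 h.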

Chain of Human immunodeficiency virus type 1 integrase (Q7ZJM1 whole entry): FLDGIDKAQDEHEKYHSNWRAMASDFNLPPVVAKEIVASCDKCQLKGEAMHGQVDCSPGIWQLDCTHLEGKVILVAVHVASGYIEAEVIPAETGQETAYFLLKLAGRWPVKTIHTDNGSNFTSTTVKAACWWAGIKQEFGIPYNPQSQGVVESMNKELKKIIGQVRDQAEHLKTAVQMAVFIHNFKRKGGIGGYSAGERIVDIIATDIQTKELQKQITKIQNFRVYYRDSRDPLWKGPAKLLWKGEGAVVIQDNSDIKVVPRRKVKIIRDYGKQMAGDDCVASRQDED

Activity [3] [%] | IC50 [4] [µM] | Activity [5] [%] | inhibition [6] [%] | IC50 [7] [µM] | Compound | Ratio [1] | Activity [2] [%] | inhibition at 10 µM [8] [%]
– | – | – | – | – | O=C1O[C@H]([C@@H](O)CO)C(O)=C1O | 0.26 | 83.6 | –
32 | > 300 | – | – | – | O=C1OC(c2cc(OCc3ccccc3)cc(OCc3ccccc3)c2)C(c2ccc(O)cc2)=C1O (configuration not stated) | 0.65 | 10.4 | –
0 | > 300 | 18.6 | 32.9 | – | O=C1OC(c2ccccc2)C(c2ccc(O)cc2)=C1O (configuration not stated) | 0.49 | 29.4 | –
– | – | – | – | 48 | Cc1ccc(-c2cc(C(F)(F)F)nn2-c2ccc(S(N)(=O)=O)cc2)cc1 [CELECOXIB] | – | – | –
0 | 30 | – | – | – | O=C1OC(c2cc(OCc3ccccc3)cc(OCc3ccccc3)c2)C(c2ccc(F)cc2)=C1O (configuration not stated) | – | 0 | –
0 | > 300 | 16.4 | 16.4 | – | O=C1OC(c2ccc(F)cc2)C(c2ccc(O)cc2)=C1O (configuration not stated) | 0.27 | 46.5 | –
0 | 220 | 27.8 | – | – | O=C1OC(c2ccc(O)cc2)C(c2ccc(O)cc2)=C1O (configuration not stated) | 0.32 | 44.9 | 0
12.7 | 1 | – | – | – | O=C1OC(c2ccc(OCc3ccccc3)c(OCc3ccccc3)c2)C(c2ccc(O)cc2)=C1O (configuration not stated) | 0.71 | 4.9 | –
0 | 300 | 0 | – | – | O=C1OC(c2ccc(O)cc2)C(c2ccc(F)cc2)=C1O (configuration not stated) | – | 0 | 31
0 | 22 | 11.6 | – | – | O=C1OC(c2cc(O)cc(O)c2)C(c2ccc(O)cc2)=C1O (configuration not stated) | 0.47 | 33.1 | 39
0 | 10 | – | – | – | O=C1OC(c2ccc(OCc3ccccc3)c(OCc3ccccc3)c2)C(c2ccc(F)cc2)=C1O (configuration not stated) | – | 0 | –
0 | > 300 | – | – | – | O=C1OC(c2ccc(OCc3ccccc3)cc2)C(c2ccc(O)cc2)=C1O (configuration not stated) | 0.3 | 0 | –
35.4 | 9.2 | 79.5 | – | – | O=C1OC(c2ccc(O)c(O)c2)C(c2ccc(O)cc2)=C1O (configuration not stated) | 0.25 | 92 | 20
0 | > 300 | – | – | – | O=C1OC(c2ccc(OCc3ccccc3)cc2)C(c2ccc(F)cc2)=C1O (configuration not stated) | – | 0 | –
– | 3.6 | – | – | – | O=C1OCC(c2ccc(O)cc2)=C1O | – | – | –
– | – | – | – | – | Cc1c(C)c2c(c(C)c1O)CCC(C)(C(=O)O)O2 (configuration not stated) | 0.26 | 90 | –
0 | 92 | 10.7 | – | – | O=C1OC(c2cc(O)cc(O)c2)C(c2ccc(F)cc2)=C1O (configuration not stated) | – | 40.9 | 0
